Measurements from different studies.
Lines come from different studies, so protocols differ. pIC50: −log10 of the molar value.
Cell line: MCF7
Effect on: cell growth or viability

Structure (SMILES)	technique	time	quantity	result
c1ccc(Cn2nc(-c3nc(-c4ccccc4)n[nH]3)c3ccccc32)cc1	–	48 h	pIC50	4.01
O=C1C(=Nc2ccccc2I)c2ccccc2N1Cc1cccc(Cl)c1	MTT	48 h	pIC50	4.87
C(=N\Nc1cc(N/N=C/c2cccc3cccnc23)nc(-c2ccccc2)n1)/c1cccc2cccnc12	MTT	48 h	pIC50	4.98
Cc1nc2ccc(-c3ccc(F)c(F)c3)cc2c(O)c1C(=O)O	MTT	48 h	pIC50	≤ 4.00
O=C1Nc2ccccc2C1=Nc1ccccc1Br	MTT	48 h	pIC50	< 4.00
CC(=NNC(=O)c1cc(-c2ccccc2)n(-c2ccc(S(N)(=O)=O)cc2)n1)c1ccc(Br)cc1	fluorescence	48 h	pIC50	4.45
O=C(/C=C/c1ccc(F)cc1)c1nc2ccccc2n1Cc1cn([C@@H]2OC[C@@H](O)[C@H](O)[C@H]2O)nn1	LDH	48 h	pIC50	5.69
O=C1CSC(=Nc2cc([N+](=O)[O-])ccc2[N+](=O)[O-])N1c1nnc(-c2ccc(C(F)(F)F)cc2N=C2SCC(=O)N2c2cc([N+](=O)[O-])ccc2[N+](=O)[O-])s1	MTT	–	pIC50	4.08
CC1=CC(=O)C(C(C)C)=CC1=O	SRB	48 h	pIC50	5.01
C/C(=N\c1nc(N)nc(/N=C(\C)c2c(O)c3ccccc3oc2=O)n1)c1c(O)c2ccccc2oc1=O	MTT	48 h	pIC50	5.18
O=[N+]([O-])c1ccc(O)c(C=NNc2ccc(Cl)cc2)c1	MTT	24 h	pIC50	5.03
NNc1nc2c(Cl)cc(Cl)cc2c(=O)n1-c1ccc(Cl)cc1	MTT	48 h	pIC50	< 3.70
COc1cccc2c1C(=O)c1c(O)c3c(c(O)c1C2=O)C[C@@](O)(C(=O)CO)C[C@@H]3O[C@H]1C[C@H](N)[C@H](O)[C@H](C)O1	–	96 h	pIC50	6.84
COc1cc([C@@H]2c3cc4c(cc3[C@@H](O[C@@H]3O[C@@H]5CO[C@@H](C)O[C@H]5[C@H](O)[C@H]3O)[C@H]3COC(=O)[C@H]23)OCO4)cc(OC)c1O	MTT	48 h	pIC50	4.96
CC1CCC(C(C)C)C(OC2=C(Cl)C(=O)c3ccccc3C2=O)C1 (stereo not shown)	MTT	24 h	IC50	21.9 µg/mL
FC(F)(F)c1ccc(-c2nnc(-c3nn(Cc4ccc(Cl)cc4Cl)c4ccccc34)o2)cc1	–	48 h	pIC50	4.15
O=C1Nc2ccccc2/C1=N/N=C/c1cccc([N+](=O)[O-])c1	MTT	24 h	IC50	48.9 µg/mL
O=C(O)c1cn(Cc2ccc(C(F)(F)F)cc2)c2ccc(Oc3ccccc3)cc2c1=O	MTT	24 h	pIC50	4.41
COc1cc(C=NNC(=O)c2cc(-c3ccccc3)n(-c3ccc(S(N)(=O)=O)cc3)n2)cc(OC)c1OC	fluorescence	48 h	pIC50	4.67
CN(C)c1ccc(Nc2nc(-c3ccncc3)nc3c2CC(N)CC3)cc1 (stereo not shown)	MTT	–	pIC50	4.80
O=C1C(=Nc2ccccc2I)c2ccccc2N1Cc1ccc(Br)cc1	MTT	48 h	pIC50	5.06
C[C@H]1[C@H](C)CC[C@]2(C)CC[C@]3(C)C(=CC(=O)[C@@H]4[C@@]5(C)CC[C@@H](O)[C@](C)(C(=O)NCc6cn(-c7ccccc7C(F)(F)F)nn6)[C@@H]5CC[C@]43C)[C@H]12	MTT	24 h	pIC50	4.08
